The record followed here is the array DNA melting data of Ke et al. (doi:10.1101/2024.01.08.574731).

The nature of data set [1]: folding enthalpy; higher = less favourable; fluorescence melt of hairpins on a sequencing array, two-state fit. Conditions: sodium 0.088 M. A digest of the protocol: (§1)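 On a sequenced MiSeq flow cell, library hairpins with annealed Cy3 and quencher oligos were imaged for Cy3 fluorescence in 2.5 °C steps up to 60 °C, in 50 mM Na-HEPES pH 8.0, 25 mM NaCl. Normalisation used pre-quench Cy3 and control constructs. Bootstrapped two-state fits gave melting temperature and folding enthalpy, combined by inverse variance across four replicates and with fitted temperatures raised by 9.35 °C to match UV melts.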

Data set [2] is described as follows: melting temperature; fluorescence melt of hairpins on a sequencing array, two-state fit, raised by 9.35 °C to match UV melts. To be noted: sodium 0.088 M. An outline of the steps:
as §1

As to GGTCTAGGAAACTAGACC (((((((....))))))), in data set [1], the folding enthalpy is -47.7 kcal/mol. Further, the Tm in data set [2] came out at 60.5 °C.
In the case of GGTCTCGAAAGAGAAACC ((((((....)))..))), in data set [1], the folding enthalpy is -21.5 kcal/mol. The Tm in data set [2] came to 34.7 °C.
Turning to GGTCTCGAAAGAGCAACC ((((((....)))..))), in data set [1], the folding enthalpy was -14.2 kcal/mol. Moreover, the Tm in data set [2] came out at 34.5 °C.
As to GGTCTCGAAAGAGCCACC ((((((....)))..))), in data set [1], the folding enthalpy was -14.8 kcal/mol. The Tm in data set [2] came out at 43.3 °C.
For GGTCTCGAAAGAGGAACC ((((((....)))..))), in that order: -16.9 kcal/mol and 35.1 °C.
For GGTCTCGGAAACGAGATC (.(((((....))))).), in data set [1], the folding enthalpy was -38.2 kcal/mol. Moreover, the Tm in data set [2] was determined as 52.1 °C.
For GGTCTGGCGAAAGCCACC (((..(((....)))))), in that order: -7.45 kcal/mol and 27.1 °C.
For GGTCTTGGAAACAAGGTC (..((((....))))..), in that order: -12 kcal/mol and 30.4 °C.
For GGTGAACGAAAGTTAACC (((.(((....))).))), in that order: -34.1 kcal/mol and 49.2 °C.
For the sequence GGTGAAGGAAACTTCGCC ((.((((....)))).)), the folding enthalpy in data set [1] is -45.2 kcal/mol. The Tm in data set [2] worked out at 52.6 °C.
For GGTGAAGGAAACTTCGTC (..((((....))))..), in that order: -12 kcal/mol and 26.6 °C.
For GGTGACCGAAAGGTTACC (((.(((....))).))), in that order: -40 kcal/mol and 60.5 °C.
For GGTGACGAAAGTCAGACC ((((((....)))..))), in that order: -14.6 kcal/mol and 44.6 °C.
As for GGTGACGAAAGTCATACC ((((((....)))..))), the folding enthalpy in data set [1] is -13.6 kcal/mol. Further, the Tm in data set [2] is 40.7 °C.
For GGTGACGAAAGTCGACC ((((((....))).))), in that order: -23.1 kcal/mol and 53.4 °C.
For GGTGACGAAAGTCGGACC ((((((....)))..))), in that order: -15.8 kcal/mol and 42.1 °C.
As for GGTGACGAAAGTCTAACC ((((((....)))..))), the folding enthalpy in data set [1] was -18.2 kcal/mol. In addition, in data set [2], the Tm came out at 42.2 °C.
For the sequence GGTGAGAAATCACC (((((....))))), in data set [1], the folding enthalpy was -27.6 kcal/mol. The Tm in data set [2] amounted to 51 °C.
As for GGTGAGCGAAAGCTTACC (((.(((....))).))), in data set [1], the folding enthalpy was -26.7 kcal/mol. Moreover, in data set [2], the Tm amounted to 59.3 °C.
For GGTGAGGGAAACTTCGCC ((.((.(....).)).)), in that order: -23.7 kcal/mol and 35.7 °C.
Regarding GGTGATACGAAAGTAACC (((..(((....)))))), in data set [1], the folding enthalpy is -11.7 kcal/mol. The Tm in data set [2] was found to be 33.6 °C.
For GGTGATCCGAAAGGAACC (((..(((....)))))), in that order: -18.7 kcal/mol and 33.2 °C.
In the case of GGTGATGGAAACATCGCC ((.((((....)))).)), the folding enthalpy in data set [1] was -45.2 kcal/mol. Also, in data set [2], the Tm stood at 55.6 °C.
For GGTGCCCGAAAGGGACC (((.(((....)))))), in that order: -21.5 kcal/mol and 58.1 °C.
Turning to GGTGCCGAAAGGCATACC ((((((....)))..))), the folding enthalpy in data set [1] was -11.6 kcal/mol. Also, the Tm in data set [2] stood at 48.2 °C.
Take GGTGCCGAAAGGCCTACC ((((((....)))..))): the folding enthalpy in data set [1] was -10.7 kcal/mol. The Tm in data set [2] was determined as 39.6 °C.
For GGTGCGGGAAACCGTACC (((.(((....))).))), in that order: -44.7 kcal/mol and 58.1 °C.
On to GGTGCGGGAAACCGTGCC ((..(((....)))..)), for which the folding enthalpy in data set [1] was -46.1 kcal/mol. For the same sequence, the Tm in data set [2] stood at 53.1 °C.
In the case of GGTGCTGGAAACAGCGTC (..((((....))))..), the folding enthalpy in data set [1] was -12.8 kcal/mol. Moreover, the Tm in data set [2] is 41 °C.
For GGTGGACGAAAGTCAACC (((.(((....))).))), in that order: -40.3 kcal/mol and 56.6 °C.
